Data reported in ChEMBL document CHEMBL4340580, “Antibacterial and Inhibitory Activities against Nitric Oxide Production of Coumaronochromones and Prenylated Isoflavones from Millettia extensa” (J Nat Prod, 2019).
In brackets after ≈: the same amount, converted by molar mass. Activity calls are given as the source filed them. The calls are words filed in the database; no cut-off is given here.

Assays:
[1] = tested on: RAW264.7; test: Inhibition of LPS-induced nitric oxide production in mouse RAW264.7 cells incubated for 24 hrs by Griess reagent based assay; assay type: functional, cell-based
Method in brief: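 RAW 264.7 cells were seeded at 5.0 × 10^5 cells/mL and held 24 h at 37 °C, 5% CO2. Medium was discarded and cells were stimulated with 1 μg/mL LPS with or without compound for 24 h at 37 °C. Supernatant was mixed 1:1 with Griess reagent for 10 min at room temperature. Absorbance was read at 570 nm against a sodium nitrite calibration curve, giving IC50.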

[2] = tested on: Bacillus cereus; test: Antibacterial activity against Bacillus cereus by CLSI protocol based method; assay type: functional
Method in brief: (§1)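 Strains came from the Microbiological Resources Center, Bangkok, Thailand. Antibacterial testing followed Clinical and Laboratory Standards Institute recommendations.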

[3] = tested on: Shigella flexneri; test: Antibacterial activity against Shigella flexneri at >128 ug/ml by CLSI protocol based method; assay type: functional, organism-based; method in brief: as §1
[4] = tested on: Micrococcus luteus; test: Antibacterial activity against Micrococcus luteus by CLSI protocol based method; assay type: functional; method in brief: as §1
[5] = tested on: Shigella flexneri; test: Antibacterial activity against Shigella flexneri by CLSI protocol based method; assay type: functional; method in brief: as §1
[6] = tested on: Staphylococcus aureus; test: Antibacterial activity against Staphylococcus aureus by CLSI protocol based method; assay type: functional; method in brief: as §1
[7] = tested on: Staphylococcus epidermidis; test: Antibacterial activity against Staphylococcus epidermidis by CLSI protocol based method; assay type: functional; method in brief: as §1
[8] = tested on: Pseudomonas aeruginosa; test: Antibacterial activity against Pseudomonas aeruginosa by CLSI protocol based method; assay type: functional; method in brief: as §1
[9] = tested on: Escherichia coli; test: Antibacterial activity against Escherichia coli by CLSI protocol based method; assay type: functional; method in brief: as §1
[10] = tested on: Streptococcus mutans; test: Antibacterial activity against Streptococcus mutans by CLSI protocol based method; assay type: functional; method in brief: as §1
[11] = tested on: Streptococcus mutans; test: Antibacterial activity against Streptococcus mutans at >128 ug/ml by CLSI protocol based method; assay type: functional, organism-based; method in brief: as §1
[12] = tested on: Escherichia coli; test: Antibacterial activity against Escherichia coli at >128 ug/ml by CLSI protocol based method; assay type: functional, organism-based; method in brief: as §1
[13] = tested on: Bacillus cereus; test: Antibacterial activity against Bacillus cereus at >128 ug/ml by CLSI protocol based method; assay type: functional, organism-based; method in brief: as §1
[14] = tested on: Micrococcus luteus; test: Antibacterial activity against Micrococcus luteus at >128 ug/ml by CLSI protocol based method; assay type: functional, organism-based; method in brief: as §1
[15] = tested on: Pseudomonas aeruginosa; test: Antibacterial activity against Pseudomonas aeruginosa at >128 ug/ml by CLSI protocol based method; assay type: functional, organism-based; method in brief: as §1
[16] = Toxicity in mouse RAW264.7 cells assessed as cell viability at 10 uM by MTT assay; assay type: cell-based; details: read-out: Activity
[17] = Mus musculus, RAW264.7, 24 h, read-out: IC50

Compound	IC50 [1, 17] [µM]	MIC [2]	Activity [3]	MIC [4]	MIC [5]	MIC [6] [µg/mL]	MIC [7] [µg/mL]	MIC [8]	MIC [9]	MIC [10]	Activity [11]	Activity [12]	Activity [13]	Activity [14]	Activity [15]	viability at 10 µM [16] [%]	IC50 ([1]; raw264.7)
COc1ccc2c(c1)c(CC(=O)O)c(C)n2C(=O)c1ccc(Cl)cc1 [INDOMETHACIN]	62.9																
C=CC(C)(C)c1cc(-c2coc3cc4c(c(OC)c3c2=O)C=CC(C)(C)O4)c(O)cc1O		8 µg/mL (≈ 18.4 µM)	inactive	32 µg/mL (≈ 73.6 µM)	inactive	8 (≈ 18.4 µM)	128 (≈ 295 µM)	128 µg/mL (≈ 295 µM)	128 µg/mL (≈ 295 µM)	128 µg/mL (≈ 295 µM)							
COc1c2c(cc3occ(-c4ccc(OCC=C(C)C)cc4O)c(=O)c13)OC(C)(C)C=C2		inactive	inactive	inactive	inactive	128 (≈ 295 µM)	128 (≈ 295 µM)	inactive	inactive	inactive	inactive	inactive	inactive	inactive	inactive		
CN[C@H](CC(C)C)C(=O)N[C@H]1C(=O)N[C@@H](CC(N)=O)C(=O)N[C@H]2C(=O)N[C@H]3C(=O)N[C@H](C(=O)N[C@H](C(=O)O)c4cc(O)cc(O)c4-c4cc3ccc4O)[C@H](O)c3ccc(c(Cl)c3)Oc3cc2cc(c3O[C@@H]2O[C@H](CO)[C@@H](O)[C@H](O)[C@H]2O[C@H]2C[C@](C)(N)[C@H](O)[C@H](C)O2)Oc2ccc(cc2Cl)[C@H]1O [VANCOMYCIN]		0.125 µg/mL (≈ 0.0863 µM)		0.25 µg/mL (≈ 0.173 µM)		0.25 (≈ 0.173 µM)	0.25 (≈ 0.173 µM)			0.25 µg/mL (≈ 0.173 µM)							
CC(C)=CCc1c2c(c(O)c3c(=O)c4c(oc5cc(O)ccc54)oc13)C=CC(C)(C)O2		128 µg/mL (≈ 306 µM)		inactive	128 µg/mL (≈ 306 µM)	128 (≈ 306 µM)	128 (≈ 306 µM)	inactive	inactive	inactive	inactive	inactive		inactive	inactive	79.2	Not Active
COc1cc(-c2coc3cc4c(c(O)c3c2=O)C=CC(C)(C)O4)c(OC)cc1OCC=C(C)C		inactive		inactive	128 µg/mL (≈ 276 µM)	128 (≈ 276 µM)	128 (≈ 276 µM)	inactive	inactive	inactive	inactive	inactive	inactive	inactive	inactive	60.1	Not Active
CC(C)=CCC1=C(O)c2c(occ(-c3ccc(O)cc3O)c2=O)C(CC=C(C)C)(CC=C(C)C)C1=O																75.5	Not Active
CC(C)=CCOc1ccc(-c2coc3cc(OCC=C(C)C)cc(O)c3c2=O)cc1		inactive		inactive	128 µg/mL (≈ 315 µM)	128 (≈ 315 µM)	128 (≈ 315 µM)	inactive	inactive	inactive	inactive	inactive	inactive	inactive	inactive	72.2	Not Active
C=CC(C)(C)c1cc(-c2coc3cc4c(c(O)c3c2=O)C=CC(C)(C)O4)ccc1O		64 µg/mL (≈ 158 µM)		64 µg/mL (≈ 158 µM)	128 µg/mL (≈ 316 µM)	64 (≈ 158 µM)	128 (≈ 316 µM)	inactive	inactive	128 µg/mL (≈ 316 µM)		inactive			inactive	61.1	Not Active
CC1(C)C=Cc2c(c(CCO)c3occ(-c4ccc(O)c(O)c4)c(=O)c3c2O)O1			inactive	32 µg/mL (≈ 80.7 µM)	inactive		128 (≈ 323 µM)	inactive	128 µg/mL (≈ 323 µM)	128 µg/mL (≈ 323 µM)					inactive	68.2	Not Active
CC(C)=CCc1c2c(c(O)c3c(=O)c(-c4ccc(O)cc4O)coc13)C=CC(C)(C)O2																75.5	Not Active
COc1cc(O)c2c(=O)c(-c3ccc(OCC=C(C)C)cc3)coc2c1		inactive	inactive	inactive	inactive	128 (≈ 363 µM)	128 (≈ 363 µM)	inactive	inactive	inactive	inactive	inactive	inactive	inactive	inactive	65.3	Not Active
CC(C)=CCOc1ccc2c(c1)O[C@@H]1Oc3cc4c(c(O)c3C(=O)[C@]21O)C=CC(C)(C)O4		32 µg/mL (≈ 73.3 µM)	inactive	64 µg/mL (≈ 147 µM)	inactive	32 (≈ 73.3 µM)	128 (≈ 293 µM)	inactive	inactive	128 µg/mL (≈ 293 µM)		inactive			inactive	65.3	Not Active
GENTAMICIN									0.25 µg/mL								
COc1c2c(cc3occ(-c4ccc(OCC=C(C)C)cc4)c(=O)c13)OC(C)(C)C=C2															inactive	68.7	Not Active
COc1c2c(cc3c1C(=O)[C@]1(O)c4ccc(OCC=C(C)C)cc4O[C@@H]1O3)OC(C)(C)C=C2		32 µg/mL (≈ 71 µM)	inactive	64 µg/mL (≈ 142 µM)	inactive	32 (≈ 71 µM)	128 (≈ 284 µM)	inactive	inactive	128 µg/mL (≈ 284 µM)		inactive			inactive	64.4	Not Active
CC(C)=CCc1c(O)c(CC=C(C)C)c2occ(-c3ccc(O)c(O)c3)c(=O)c2c1O	14.3	16 µg/mL (≈ 37.9 µM)		16 µg/mL (≈ 37.9 µM)	128 µg/mL (≈ 303 µM)	32 (≈ 75.7 µM)	128 (≈ 303 µM)	128 µg/mL (≈ 303 µM)	128 µg/mL (≈ 303 µM)	16 µg/mL (≈ 37.9 µM)						90.2	
CC(C)=CCC1=C(O)c2c(occ(-c3ccc(O)c(O)c3)c2=O)C(CC=C(C)C)(CC=C(C)C)C1=O		32 µg/mL (≈ 65.2 µM)		2 µg/mL (≈ 4.08 µM)	128 µg/mL (≈ 261 µM)	4 (≈ 8.15 µM)	4 (≈ 8.15 µM)	128 µg/mL (≈ 261 µM)	128 µg/mL (≈ 261 µM)	16 µg/mL (≈ 32.6 µM)							
CC(C)=CCc1c2c(c(O)c3c(=O)c(-c4ccc(O)cc4)coc13)C=CC(C)(C)O2 [WARANGALONE]	8.5															86.5	
COc1c2c(cc3occ(-c4ccc(OCC=C(C)C)c(O)c4)c(=O)c13)OC(C)(C)C=C2		inactive		inactive	128 µg/mL (≈ 295 µM)	128 (≈ 295 µM)	128 (≈ 295 µM)	inactive	inactive	inactive	inactive	inactive	inactive	inactive	inactive	64.5	Not Active
